The source of these data is ChEMBL document CHEMBL4052591, “Evaluation of Jatrophane Esters from Euphorbia spp. as Modulators of Candida albicans Multidrug Transporters” (2017).

Activity calls are given as the source filed them. No cut-off for these calls is given here.

For experiment [1], the system named is Candida albicans. The experiment in a line: Inhibition of Candida albicans CDR1 transporter expressed in Saccharomyces cerevisiae AD cells assessed as nile red accumulation at 70 uM after 30 mins by flow cytometric analysis relative to control. The experiment is classed as cell-based. In short, it runs like this:
(§1)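 S. cerevisiae AD strains overexpressing CaCdr1p (AD-CDR1) or CaMdr1p (AD-MDR1) were grown at 30 °C from OD600 0.1 to 0.25. They were resuspended as a 5% suspension in YEPD:water 1:2. Nile Red (7 μM final) was given ± inhibitor (70 μM) for 30 min at 30 °C. Accumulation was read by flow cytometry on 10 000 cells. Means ± SD, three independent experiments.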

Experiment [2] concerns Candida albicans. The experiment in a line: Inhibition of Candida albicans MDR1 transporter expressed in Saccharomyces cerevisiae AD cells assessed as nile red dye accumulation at 70 uM after 30 mins by flow cytometric analysis relative to control. The experiment is classed as cell-based. In short, it runs like this:
as §1

Consider `C=C1[C@@H](OC(=O)c2ccccc2)[C@H]2[C@@H](O)[C@](C)(OC(C)=O)C[C@]2(O)C(=O)[C@@H](C)/C=C/C(C)(C)[C@H](OC(C)=O)[C@H](O)[C@H]1OC(=O)c1ccccc1`, for which the inhibition entry in the experiment with Candida albicans [1] and with Candida albicans [2] was “inactive” in each case.

In the case of `C=C1[C@@H](OC(=O)C(C)C)[C@H]2[C@@H](OC(C)=O)[C@](C)(OC(=O)c3cccnc3)C[C@]2(O)C(=O)[C@@H](C)/C=C/C(C)(C)[C@H](OC(=O)c2cccnc2)[C@H](OC(C)=O)[C@H]1OC(=O)c1ccccc1`, the inhibition result in the experiment on Candida albicans [1] and in the experiment with Candida albicans [2] was “inactive” in each case.

In the case of `C=C1[C@@H](OC(=O)C(C)C)[C@H]2[C@@H](O)[C@](C)(OC(C)=O)C[C@]2(O)C(=O)[C@@H](C)/C=C/C(C)(C)[C@H](OC(C)=O)[C@H](OC(C)=O)[C@H]1OC(=O)c1ccccc1`, the inhibition entry with Candida albicans [1] and in the experiment with Candida albicans [2] was “inactive” each time.

Consider `C=C1[C@@H](OC(C)=O)[C@H]2[C@@H](OC(C)=O)[C@](C)(O)C[C@]2(OC(C)=O)C(=O)[C@H](C)/C=C/C(C)(C)C(=O)[C@H](OC(=O)/C(C)=C/C)[C@H]1OC(C)=O`, for which the inhibition result in the experiment with Candida albicans [1] and in the experiment on Candida albicans [2] was “inactive” in each case.

For the molecule `C=C1[C@@H](OC(=O)C(C)C)[C@H]2[C@@H](OC(=O)C(C)C)[C@](C)(OC(C)=O)C[C@]2(O)C(=O)[C@@H](C)/C=C/C(C)(C)[C@H](OC(C)=O)[C@H](OC(C)=O)[C@H]1OC(=O)c1ccccc1`, the inhibition result in the experiment on Candida albicans [1] and with Candida albicans [2] was “inactive” in each case.

On to `C=C1CCC2[C@@H](/C=C(\C)C(=O)[C@@]3(OC(C)=O)C[C@H](C)[C@H](OC(C)=O)[C@@H]3[C@H]1OC(C)=O)C2(C)C` (single isomer, unassigned), for which the inhibition result in the experiment on Candida albicans [1] and with Candida albicans [2] was “inactive” throughout.

As to `C=C1[C@@H](OC(C)=O)[C@H]2[C@@H](OC(=O)c3ccccc3)[C@@H](C)C[C@]2(O)[C@H](O)[C@H](C)/C=C/C(C)(C)C(=O)[C@H](OC(C)=O)[C@H]1OC(C)=O`, the inhibition entry in the experiment with Candida albicans [1] and in the experiment on Candida albicans [2] was “inactive” throughout.

Turning to `C=C1[C@@H](OC(C)=O)[C@H]2[C@@H](OC(C)=O)[C@](C)(OC(=O)c3cccnc3)C[C@]2(OC(C)=O)C(=O)[C@@H](C)/C=C/C(C)(C)[C@H](OC(=O)c2cccnc2)[C@H](OC(C)=O)[C@H]1OC(=O)c1ccccc1`, the inhibition entry in the experiment with Candida albicans [1] and with Candida albicans [2] was “inactive” each time.

As for `CC(=O)O[C@H]1[C@@H](OC(C)=O)C(C)(C)/C=C/[C@@](C)(O)C(=O)[C@@]2(O)C[C@@](C)(OC(C)=O)[C@H](OC(C)=O)[C@@H]2[C@H]2OC(=O)CC[C@@]2(OC(=O)C(C)C)[C@@H]1OC(=O)C(C)C`, the inhibition entry with Candida albicans [1] and with Candida albicans [2] was “inactive” throughout.

On to `C=C1[C@@H](OC(C)=O)[C@H]2[C@@H](OC(C)=O)[C@](C)(OC(C)=O)C[C@]2(OC(C)=O)C(=O)[C@H](C)/C=C/C(C)(C)C(=O)[C@H](OC(C)=O)[C@H]1OC(C)=O`, for which the inhibition result with Candida albicans [1] and with Candida albicans [2] was “inactive” each time.

`C=C1[C@@H](OC(C)=O)[C@H]2[C@@H](OC(C)=O)[C@](C)(OC(=O)c3cccnc3)C[C@]2(O)C(=O)[C@@H](C)/C=C/C(C)(C)[C@H](OC(=O)c2cccnc2)[C@H](OC(C)=O)[C@H]1OC(=O)c1ccccc1`: the inhibition result in the experiment with Candida albicans [1] and with Candida albicans [2] was “inactive” throughout.

As for `C=C1[C@@H](OC(=O)C(C)C)[C@H]2[C@@H](OC(C)=O)[C@](C)(O)C[C@]2(O)C(=O)[C@@H](C)/C=C/C(C)(C)[C@H](OC(C)=O)[C@H](OC(C)=O)[C@H]1OC(=O)c1ccccc1`, the inhibition result in the experiment with Candida albicans [1] and with Candida albicans [2] was “inactive” throughout.

For the molecule `C=C1[C@@H](OC(=O)C(C)C)[C@H]2[C@@H](OC(C)=O)[C@@H](C)C[C@]2(O)C(=O)[C@@H](C)/C=C/C(C)(C)[C@H](OC(C)=O)[C@H](OC(C)=O)[C@H]1OC(=O)c1ccccc1`, the inhibition result in the experiment on Candida albicans [1] and in the experiment with Candida albicans [2] was “inactive” each time.

On to `C=C1[C@@H](OC(=O)C(C)C)[C@H]2[C@@H](OC(C)=O)[C@](C)(OC(C)=O)C[C@]2(O)C(=O)[C@@H](C)/C=C/C(C)(C)[C@H](OC(C)=O)[C@H](OC(C)=O)[C@H]1OC(=O)c1ccccc1`, for which the inhibition entry in the experiment on Candida albicans [1] and in the experiment with Candida albicans [2] was “inactive” throughout.

Turning to `C=C1[C@@H](OC(=O)c2ccccc2)[C@H]2[C@@H](O)[C@](C)(OC(C)=O)C[C@]2(O)C(=O)[C@@H](C)/C=C/C(C)(C)[C@H](OC(C)=O)[C@H](OC(C)=O)[C@H]1OC(=O)c1ccccc1`, the inhibition entry in the experiment with Candida albicans [1] and with Candida albicans [2] was “inactive” in each case.

As to `C=C1[C@@H](OC(C)=O)[C@H]2[C@@H](OC(=O)c3ccccc3)[C@@H](C)C[C@]2(O)[C@H](O)[C@H](C)/C=C/C(C)(C)C(=O)[C@H](O)[C@H]1OC(C)=O`, the inhibition entry in the experiment with Candida albicans [1] and in the experiment with Candida albicans [2] was “inactive” throughout.

Consider `CC(=O)O[C@H]1[C@@H](OC(C)=O)C(C)(C)/C=C/[C@@](C)(O)C(=O)[C@@]2(OC(C)=O)C[C@@](C)(OC(C)=O)[C@H](OC(C)=O)[C@@H]2[C@H]2OC(=O)CC[C@@]2(OC(C)=O)[C@@H]1OC(=O)C(C)C`, for which the inhibition entry in the experiment with Candida albicans [1] and with Candida albicans [2] was “inactive” throughout.

For the molecule `C=C1[C@@H](OC(C)=O)[C@H]2[C@@H](OC(C)=O)[C@](C)(OC(=O)c3cccnc3)C[C@]2(OC(C)=O)C(=O)[C@@H](C)/C=C/C(C)(C)[C@H](OC(=O)c2cccnc2)[C@H](OC(C)=O)[C@H]1OC(=O)C(C)C`, the inhibition result with Candida albicans [1] and in the experiment on Candida albicans [2] was “inactive” throughout.

As to `C=C1[C@@H](OC(=O)c2ccccc2)[C@H]2[C@@H](OC(C)=O)[C@](C)(O)C[C@]2(O)C(=O)[C@@H](C)/C=C/C(C)(C)[C@H](OC(C)=O)[C@H](OC(C)=O)[C@H]1OC(=O)c1cccnc1`, the inhibition entry with Candida albicans [1] and in the experiment on Candida albicans [2] was “inactive” throughout.

On to `C=C1[C@@H](OC(C)=O)[C@H]2[C@@H](OC(C)=O)[C@](C)(OC(C)=O)C[C@]2(OC(C)=O)C(=O)[C@H](C)/C=C/C(C)(C)C(=O)[C@H](OC(=O)/C(C)=C/C)[C@H]1OC(C)=O`, for which the inhibition entry in the experiment on Candida albicans [1] and with Candida albicans [2] was “inactive” each time.

With `C=C1[C@@H](OC(=O)C(C)C)[C@H]2[C@@H](OC(=O)c3ccccc3)[C@](C)(OC(C)=O)C[C@]2(O)C(=O)[C@@H](C)/C=C/C(C)(C)[C@H](OC(C)=O)[C@H](OC(C)=O)[C@H]1OC(=O)C(C)C`, the inhibition result with Candida albicans [1] and in the experiment with Candida albicans [2] was “inactive” each time.

As for `C=C1[C@@H](OC(C)=O)[C@H]2[C@@H](OC(C)=O)[C@](C)(O)C[C@]2(OC(C)=O)C(=O)[C@H](C)/C=C/C(C)(C)C(=O)[C@H](OC(=O)c2ccccc2)[C@H]1OC(C)=O`, the inhibition entry with Candida albicans [1] and in the experiment with Candida albicans [2] was “inactive” throughout.

In the case of `C=C1[C@@H](OC(C)=O)[C@H]2[C@@H](OC(C)=O)[C@](C)(O)C[C@]2(OC(C)=O)C(=O)[C@H](C)/C=C/C(C)(C)C(=O)[C@H](OC(=O)C(C)C)[C@H]1OC(C)=O`, the inhibition entry in the experiment on Candida albicans [1] and in the experiment on Candida albicans [2] was “inactive” in each case.

On to `C=C1[C@@H](OC(C)=O)[C@H]2[C@@H](OC(=O)c3ccccc3)[C@@H](C)C[C@]2(O)[C@H](OC(C)=O)[C@H](C)/C=C/[C@@](C)(CO)C(=O)[C@H](O)[C@H]1OC(C)=O`, for which the inhibition result in the experiment on Candida albicans [1] and in the experiment on Candida albicans [2] was “inactive” each time.

`CC(=O)O[C@H]1[C@@H](OC(C)=O)C(C)(C)/C=C/[C@H](C)C(=O)[C@@]2(OC(C)=O)C[C@@](C)(OC(C)=O)[C@H](O)[C@@H]2[C@H]2OC(=O)CC[C@@]2(OC(C)=O)[C@@H]1OC(=O)C(C)C`: the inhibition entry with Candida albicans [1] and with Candida albicans [2] was “inactive” throughout.

On to `C=C1[C@@H](OC(C)=O)[C@H]2[C@@H](OC(C)=O)[C@](C)(OC(C)=O)C[C@]2(OC(C)=O)C(=O)[C@H](C)/C=C/C(C)(C)C(=O)[C@H](OC(=O)c2ccccc2)[C@H]1OC(C)=O`, for which the inhibition entry in the experiment with Candida albicans [1] and with Candida albicans [2] was “inactive” in each case.
